In ChEMBL document CHEMBL1926607 (J Med Chem, 2011) one finds Ki, EC50 and Activity data, which are given here for 1 compound.

Molecules are shown by their SMILES.

For assay [1], the target named is T1, 5-hydroxytryptamine receptor 1A (Rattus norvegicus, UniProt P19327).
T1 sequence (P19327 whole entry): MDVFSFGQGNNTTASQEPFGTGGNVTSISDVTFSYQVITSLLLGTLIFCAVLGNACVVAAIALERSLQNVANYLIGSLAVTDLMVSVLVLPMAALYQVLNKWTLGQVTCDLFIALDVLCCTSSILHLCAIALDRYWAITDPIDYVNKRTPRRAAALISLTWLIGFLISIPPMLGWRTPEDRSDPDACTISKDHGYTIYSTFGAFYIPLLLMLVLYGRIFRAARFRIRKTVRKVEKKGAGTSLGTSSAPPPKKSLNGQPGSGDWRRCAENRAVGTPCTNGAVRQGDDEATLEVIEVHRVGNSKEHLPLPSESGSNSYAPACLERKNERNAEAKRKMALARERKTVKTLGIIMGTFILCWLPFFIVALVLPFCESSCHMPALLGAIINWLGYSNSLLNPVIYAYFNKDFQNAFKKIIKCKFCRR
In words: Displacement of [3H]-8-OH-DPAT from 5-HT1A receptor in Sprague-Dawley albinus rat cerebral cortex membranes after 15 mins. It is filed as cell membranes, Membrane. For orientation: Loss of bound radioactivity is the signal in a displacement assay; it reports binding, not function.

The target of assay [2] is T2, 5-hydroxytryptamine receptor 3A (Rattus norvegicus, UniProt P35563).
T2 sequence (P35563 whole entry): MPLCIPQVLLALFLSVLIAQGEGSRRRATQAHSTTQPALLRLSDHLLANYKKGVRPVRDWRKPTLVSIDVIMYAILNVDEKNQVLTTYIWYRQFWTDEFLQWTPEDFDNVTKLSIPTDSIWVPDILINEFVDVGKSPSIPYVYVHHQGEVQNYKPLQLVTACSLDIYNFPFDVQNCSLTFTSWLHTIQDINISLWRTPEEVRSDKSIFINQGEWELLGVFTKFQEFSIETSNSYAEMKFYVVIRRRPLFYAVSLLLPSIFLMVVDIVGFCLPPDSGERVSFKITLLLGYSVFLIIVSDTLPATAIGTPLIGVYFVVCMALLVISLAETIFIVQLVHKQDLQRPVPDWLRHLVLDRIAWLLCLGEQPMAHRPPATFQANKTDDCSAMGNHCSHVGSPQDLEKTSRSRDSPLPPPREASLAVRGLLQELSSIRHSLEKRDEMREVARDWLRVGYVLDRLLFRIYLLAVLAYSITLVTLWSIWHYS
Kind of assay: Displacement of [3H]-LY278584 from 5HT3 receptor in Sprague-Dawley albinus rat cerebral cortex membranes after 30 mins. It is filed as cell membranes, Membrane.

For assay [3], the target named is T3, 5-hydroxytryptamine receptor 1A (Homo sapiens, UniProt P08908).
T3 sequence (P08908 whole entry): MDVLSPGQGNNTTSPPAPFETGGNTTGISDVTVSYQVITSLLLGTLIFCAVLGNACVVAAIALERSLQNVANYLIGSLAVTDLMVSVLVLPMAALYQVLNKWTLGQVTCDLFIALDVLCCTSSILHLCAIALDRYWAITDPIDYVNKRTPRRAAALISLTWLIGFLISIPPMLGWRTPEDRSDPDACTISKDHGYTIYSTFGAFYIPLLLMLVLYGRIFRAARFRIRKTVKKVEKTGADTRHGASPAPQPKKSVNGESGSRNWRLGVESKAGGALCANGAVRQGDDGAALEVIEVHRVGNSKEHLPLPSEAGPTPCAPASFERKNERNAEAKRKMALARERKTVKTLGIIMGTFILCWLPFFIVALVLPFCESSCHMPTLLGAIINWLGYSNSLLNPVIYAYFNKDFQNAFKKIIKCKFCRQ
In words: Agonist activity at human 5HT1A receptor expressed in human HeLa cells assessed as inhibition of forskolin-stimulated cAMP production […] measured after 2 hrs by RIA. The format is functional, cell-based. An outline of the steps:
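HeLa cells stably expressing the h5-HT1AR, grown in DMEM with 2 mM glutamine, 1 mM pyruvate and 10% heat-inactivated FCS, and used after 2–3 days at about 7.5 × 10^4 cells/well. After a PBS wash, cells were incubated 10 min in PBS with 0.5 mM isobutylmethylxanthine and 10 μM forskolin, with or without compound. The reaction was stopped with ice-cold ethanol, extracted 2 h and lyophilized; cAMP was measured by RIA.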
(In general: Cyclic AMP is a second messenger, typically raised through Gs and lowered through Gi signalling.)

The nature of assay [4]: Neuroprotective activity in Wistar rat hippocampi primary neuronal cells assessed as protection against oxygen-glucose deprivation induced cell death at 10 uM after 18 hrs by MTT assay. The format is functional, Hippocampus, Primary neuron.

As usually defined, the Ki is a measure of affinity in units of concentration, obtained from inhibition or displacement. The low end stands for a stronger hold on the target, the high end for a looser hold on the target. The term EC50 denotes the concentration at which the effect is half-maximal. For `Cl.O=C1C2CCCN2C(=O)CN1CCCCNCC1CCc2ccccc2O1` (centres undefined), the Ki is 21 nM in assay [1] and over 1000 nM in assay [2]. The EC50 in assay [3] stood at 123 nM. Further, in assay [4], the Activity worked out at 66%.
